Assay outcomes as filed in PubChem.
Only some compounds are listed: those with a hit (about 1.9% of all), similar ones and a draw of the others.
IDE act: IDE (human) activation, cell-based. P14735. HEK cells, FAbeta-B cleavage, fluorescence polarization; 0% vehicle, 100% cell-free pure enzyme wells. AID 493087. activation, % at 5.96 µM. 340,000 compounds, 0.073% hits;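 active = activation above the mean of all tested compounds plus 3 SD, set per screening campaign, cut at about 17% in these data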
PHOSPHO1 inh: blocks human PHOSPHO1 phosphatase activity; 290,000 compounds, 1.1% hits; inhibition, % at 13.3 µM; AID 1565; Q8TCT1; recombinant PHOSPHO1, absorbance phosphatase assay; in the data active = inhibition above about 60%
Target sequence (Q8TCT1 whole entry, looked up): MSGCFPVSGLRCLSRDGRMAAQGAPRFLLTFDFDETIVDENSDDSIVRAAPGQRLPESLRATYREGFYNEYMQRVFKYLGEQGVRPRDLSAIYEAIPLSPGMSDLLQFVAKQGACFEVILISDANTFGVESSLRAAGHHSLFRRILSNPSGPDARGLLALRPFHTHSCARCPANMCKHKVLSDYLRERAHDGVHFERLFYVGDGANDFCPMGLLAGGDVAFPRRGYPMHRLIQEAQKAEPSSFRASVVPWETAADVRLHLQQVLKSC
proCasp3 act: activates human procaspase-3. P42574. 330,000 compounds, 0.11% hits. activation, % at 8.5 µM. recombinant procaspase-3 D3A, Ac-DEVD-pNA absorbance 405 nm;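 active = activation above the mean of all tested compounds plus 3 SD, cut at about 21% in these data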
Target sequence (P42574 whole entry D9A/D28A/D175A): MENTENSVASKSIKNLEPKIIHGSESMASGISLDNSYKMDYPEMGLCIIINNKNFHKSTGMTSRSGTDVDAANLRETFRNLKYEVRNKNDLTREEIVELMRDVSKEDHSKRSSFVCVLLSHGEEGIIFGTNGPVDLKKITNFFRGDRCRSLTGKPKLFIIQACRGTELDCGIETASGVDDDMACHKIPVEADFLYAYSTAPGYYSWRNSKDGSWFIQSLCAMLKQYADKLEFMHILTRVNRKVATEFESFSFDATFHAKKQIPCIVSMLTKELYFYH
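Test system: Procaspase-3 D3A mutant, all three cleavage aspartates alanine | Dosing: Single dose, 8.5 µM nominal compound, 0.8% DMSO | Schedule: 1 h preincubation, 2 h reaction | Technique: 405 nm absorbance of p-nitroaniline, reads at 0 and 120 min | Repeats: One well per compound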
procasp7 counter: activates human procaspase-7, counter-screen for procaspase-3 activators. 330,000 compounds, 0.093% hits. recombinant procaspase-7, Ac-DEVD-pNA absorbance 405 nm; D23A/D198A/D206A triple mutant, cannot self-cleave; scale: DMSO 0, 5 µM enzyme 100. activation, % at 8.5 µM;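 active = percent activation above the screen-wide mean plus 3 SD, cut at about 25% in these data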
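Assay system: Uncleavable procaspase-7 mutant enzyme; Input: 2 µM procaspase-7 mutant as dispensed; Also added: DEVD-pNA substrate; Medium: Zinc-free HEPES pH 7.4 with 300 mM NaCl, 0.01% Triton X-100; Timing: 1 h compound preincubation, 2 h substrate cleavage, 25 °C; Measured by: Epi-absorbance of released pNA at 405 nm, two timepoints.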
UBC13 inh: blocks human UBC13 polyubiquitin chain formation; inhibition, % at 20 µM; 330,000 compounds, 0.47% hits; AID 485273; P61088; TR-FRET; in the data active = inhibition above about 45%, passing the limit was not always enough; inconclusive = no clear call, values can overlap the other calls
Target sequence (P61088 whole entry, looked up): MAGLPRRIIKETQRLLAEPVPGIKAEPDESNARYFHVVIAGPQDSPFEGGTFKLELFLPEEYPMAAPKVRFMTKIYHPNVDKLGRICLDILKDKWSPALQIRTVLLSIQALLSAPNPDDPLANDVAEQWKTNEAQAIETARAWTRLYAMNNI
IDE cell inh: inhibitors of human insulin-degrading enzyme in cells; HEK cells, FAbetaB cleavage, fluorescence polarization; P14735; 320,000 compounds, 0.41% hits; inhibition, % at 5.59 µM;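 active = percent inhibition above the average of all tested compounds plus 3 SD, set per screening campaign, cut at about 16% in these data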;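 note: IDE supplied by intact live HEK cells; FP after avidin binding of uncleaved biotin substrate so inhibition keeps polarization high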
Each line names hits and unclear results; the compound was inactive in the other large screens.

O=S(=O)(NCc1csc(-c2cccnc2)n1)c1ccc(Br)cc1	PHOSPHO1 inh 80
CCN(C(=O)CSc1nccc(=O)[nH]1)c1cccc2ccccc12	none (no result: PHOSPHO1 inh)
O=C(N/N=C/c1ccc[nH]1)c1cc2ccccc2cc1O	none
CC(C)C(NS(=O)(=O)c1cccc2nsnc12)C(=O)N1CCCCC1 (stereo unspecified)	none
CCOC(=O)c1ccc(N=c2ssnc2Cl)cc1	PHOSPHO1 inh 77 (no result: proCasp3 act, procasp7 counter, IDE cell inh)
O=C1C=C(c2ccc(-c3ccccc3)cc2)C[C@@H](c2ccc3c(c2)OCO3)C1	IDE act 43 (no result: PHOSPHO1 inh)
Cc1cc(C(=O)CSc2nnc(-c3ccccc3F)o2)c(C)n1Cc1cccs1	PHOSPHO1 inh 90
CCSc1nc(N2CCOCC2)c2c(c1C#N)CC(C)(C)N(C)C2	none
COc1ccc(C(c2nnnn2C(C)(C)C)N2CCN(c3nc4ccccc4s3)CC2)cc1 (stereo unspecified)	none (no result: proCasp3 act, procasp7 counter, UBC13 inh, IDE cell inh)
CC(C)n1nc(C(=O)NNC(=O)c2ccc(OC(F)F)cc2)c2ccccc2c1=O	none (no result: PHOSPHO1 inh)
Nc1ccc2cc3[nH]c4cc(N)ccc4c3nc2c1	IDE act 53 (no result: PHOSPHO1 inh, proCasp3 act, procasp7 counter, UBC13 inh, IDE cell inh)
CCCCN(CCCC)c1ncnc2nc[nH]c12	none
O=C(CSc1ncc(-c2ccccc2)[nH]1)Nc1cccc(O)c1	PHOSPHO1 inh 94
CC1Sc2ccc(S(=O)(=O)N3CCC(C(=O)NCC(C)c4ccccc4)CC3)cc2NC1=O (stereo unspecified)	none
CCOC(=O)c1ccc(NC(=O)c2ccc[n+]([O-])c2)cc1	none
Cc1cc(C)cc(NC(=O)CN2CCC(C(=O)c3ccccc3)CC2)c1	none
COc1ccc(-c2cc3cc(-c4cc(OC)c(OC)c(OC)c4)ccc3o2)cc1	none (no result: PHOSPHO1 inh)
COc1ccccc1-c1nn2c(C3COc4ccccc4O3)nnc2s1 (stereo unspecified)	PHOSPHO1 inh 92
Cc1ccccc1N(C(=O)c1snc(C(N)=O)c1N)C(C(=O)NC1CCCC1)c1ccco1 (stereo unspecified)	none (no result: proCasp3 act, procasp7 counter, IDE cell inh)
COC(=O)c1ccc(CSc2nnc3n(Cc4ccccc4OC)c(=O)c4ccccc4n23)o1	PHOSPHO1 inh 73
Cc1ccc(Cn2c(SCC(C)C)nc3c2c(=O)[nH]c(=O)n3C)cc1	PHOSPHO1 inh 90
Cc1sc(-n2c(C)cc(/C=N/n3cnnc3)c2C)c(C#N)c1C	PHOSPHO1 inh 84
COc1ccc(-n2c(SC3CCOC3=O)nc3ccccc3c2=O)cc1OC (stereo unspecified)	PHOSPHO1 inh 66
COc1ccc(C(=O)c2c(C(F)(F)F)oc3c2C(=O)c2ccccc2C3=O)cc1	PHOSPHO1 inh 97
O=C(O)c1ccc2c3c(ncnc13)-c1ccccc1C2=O	PHOSPHO1 inh 105 (no result: IDE act)
Nc1c(C(=O)NCc2ccccc2)c2nc3ccccc3nc2n1-c1ccc2c(c1)OCO2	none
CCOC(=O)CSc1nc2c(c(=O)[nH]c(=O)n2C)n1C/C=C(/C)Cl	PHOSPHO1 inh 81
COc1cc(/C=C(\C#N)c2nc3ccccc3s2)ccc1OCC(=O)Nc1ccccc1	IDE cell inh 28 (no result: UBC13 inh)
NC(=O)CCn1c(C(=O)c2cccc([N+](=O)[O-])c2)c2ccccc2[n+]1[O-]	none
CCn1c(SCC(=O)c2cc(C)n(CC3CCCO3)c2C)nc2ccccc21 (stereo unspecified)	PHOSPHO1 inh 73
CCN(CC)c1ccc(NC(=O)c2ccc(Br)o2)cc1	PHOSPHO1 inh 71
CC1(C)C(=O)Nc2ccccc2N1C(=O)COC(=O)c1cccnc1Cl	none (no result: PHOSPHO1 inh)
COc1ccc(N2C(=S)NC3N2C(=S)NC3(C)c2ccccc2)cc1 (stereo unspecified)	PHOSPHO1 inh 61
CCOC(=O)/C(C#N)=C/c1ccc(OC)c(OC)c1	none
Cc1ccc(C)c(N(C)S(=O)(=O)c2ccc3c(c2)oc(=O)n3C)c1	none
CCn1ccc2cc(OC)ccc2c1=S	PHOSPHO1 inh 87
CNc1nc(-c2c[nH]c3ccccc23)cs1	PHOSPHO1 inh 100
CCc1nnc(NC(=O)CSc2nnc(-c3ccccc3NC(=O)c3ccccc3)o2)s1	PHOSPHO1 inh 68
O=S(=O)(NC1CCCC1)c1ccc(S(=O)(=O)NC2CCCC2)cc1	none
CCNC(=O)CSc1nnc(CN2CCCCCC2=O)n1-c1ccccn1	none
C1CCCCCC(=NNc2nn[nH]n2)CCCCC1	IDE act 34
Oc1ccccc1-c1n[nH]c(=S)n1Cc1ccco1	PHOSPHO1 inh 94.5
Cc1cccc(/N=C/c2sc3ccccc3c2O)n1	none
O=C(CC1C(=O)NCCN1Cc1ccc(-c2ccccc2)cc1)NCC1CC1 (stereo unspecified)	PHOSPHO1 inh 60
CC(C)c1ccc(NC2CCCN(C(=O)c3cnsn3)C2)cc1 (stereo unspecified)	none
COc1ccc(C(=O)N/N=C/c2cc3ccccc3[nH]c2=S)cc1	PHOSPHO1 inh 91.3
COc1cccc(OCC(O)CN2CCC(CN3C(=O)c4cccc5cccc(c45)C3=O)CC2)c1 (stereo unspecified)	none
Cc1cccc(CC(=O)NCCS(=O)(=O)N2CCN(c3cccc(Cl)c3)CC2)c1	none (no result: PHOSPHO1 inh)
CCOC(=O)CC(=O)CSc1nnc(Cn2c(=O)sc3ccccc32)n1C	PHOSPHO1 inh 71
Cc1ccc(-c2c3c([nH]c(=S)c2C#N)CCCC3)o1	PHOSPHO1 inh 84
O=C(c1ccc(F)cc1)N1CCC(C(=O)N2CCN(S(=O)(=O)c3cccc(Cl)c3)CC2)CC1	none (no result: PHOSPHO1 inh)
COc1ccc(-c2n[nH]c(=S)n2Cc2ccco2)cc1	PHOSPHO1 inh 101.6
COCCN(C(=O)C1CCCO1)c1c(N)n(CC(C)C)c(=O)[nH]c1=O (stereo unspecified)	none (no result: PHOSPHO1 inh)
O=C(CSc1ncn[nH]1)c1cccc([N+](=O)[O-])c1	none
O=C(CSc1nc(-c2ccc(F)cc2)cs1)NC(=O)NCc1ccco1	PHOSPHO1 inh 79.4
Cc1noc(C)c1-c1ccc2nc[nH]c(=O)c2c1	none (no result: PHOSPHO1 inh)
Nc1c(-c2ccccc2)nc(Cl)nc1-c1ccccc1	none
CCCc1cc(=O)oc2cc(C)cc(OCC(=O)Nc3cccnc3)c12	PHOSPHO1 inh 62
Cc1ccc(NCc2nc3ccccc3n2C)cc1C	PHOSPHO1 inh 60
Cc1nc(-c2cccc(NC(=O)c3ccc(-n4cccn4)cc3)c2)cs1	none (no result: PHOSPHO1 inh)
Cc1ccc2nc(-c3ccc(NC(=S)NC(=O)C(C)C)cc3)sc2c1	none
COCCCNC(=O)c1ccc(N2CCCC2)c(NS(=O)(=O)c2ccc(C)cc2)c1	PHOSPHO1 inh 64
CC[C@@]1(C(=O)OC)N[C@H](CN(C)C(=O)Nc2ccc(F)cc2)[C@@H]2C(=O)N(C)C(=O)[C@@H]21	none (no result: PHOSPHO1 inh)
CCOc1cc(/C=N/NC(=O)COc2ccc(C)cc2)ccc1OC(=O)c1cccs1	PHOSPHO1 inh 60
COc1ccccc1CNS(=O)(=O)c1ccc2c(c1)N(C(C)=O)CCO2	none
